According to ChEMBL document CHEMBL2346629, “Discovery and characterization of novel allosteric FAK inhibitors” (Eur J Med Chem, 2013):

Experiments:
[1] = tested on: Proto-oncogene tyrosine-protein kinase receptor Ret (Homo sapiens), P07949 [V804L]; experiment: Inhibition of RET V804L mutant (unknown origin) using [gamma-33P]ATP assessed as residual activity at 3 uM
[2] = tested on: Platelet-derived growth factor receptor alpha (Homo sapiens), P16234 [V561D]; experiment: Inhibition of PDGFRa V561D mutant (unknown origin) using [gamma-33P]ATP assessed as residual activity at 3 uM
[3] = target: Serine/threonine-protein kinase PAK 6 (Homo sapiens) (UniProt Q9NQU5); experiment: Inhibition of PAK6 (unknown origin) using [gamma-33P]ATP assessed as residual activity at 3 uM
[4] = target: Serine/threonine-protein kinase PAK 3 (Homo sapiens) (UniProt O75914); experiment: Inhibition of PAK3 (unknown origin) using [gamma-33P]ATP assessed as residual activity at 3 uM
[5] = target: Mitogen-activated protein kinase 12 (Homo sapiens) (UniProt P53778); experiment: Inhibition of P38g (unknown origin) using [gamma-33P]ATP assessed as residual activity at 3 uM
[6] = target: Serine/threonine-protein kinase Nek4 (Homo sapiens) (UniProt P51957); experiment: Inhibition of NEK4 (unknown origin) using [gamma-33P]ATP assessed as residual activity at 3 uM
[7] = target: Serine/threonine-protein kinase 24 (Homo sapiens) (UniProt Q9Y6E0); experiment: Inhibition of MST3 (unknown origin) using [gamma-33P]ATP assessed as residual activity at 3 uM
[8] = target: Serine/threonine-protein kinase 26 (Homo sapiens) (UniProt Q9P289); experiment: Inhibition of MST4 (unknown origin) using [gamma-33P]ATP assessed as residual activity at 3 uM
[9] = target: Myosin light chain kinase 2, skeletal/cardiac muscle (Homo sapiens) (UniProt Q9H1R3); experiment: Inhibition of MLCK2 (unknown origin) using [gamma-33P]ATP assessed as residual activity at 3 uM
Sequence of Myosin light chain kinase 2, skeletal/cardiac muscle (Homo sapiens) (Q9H1R3 whole entry): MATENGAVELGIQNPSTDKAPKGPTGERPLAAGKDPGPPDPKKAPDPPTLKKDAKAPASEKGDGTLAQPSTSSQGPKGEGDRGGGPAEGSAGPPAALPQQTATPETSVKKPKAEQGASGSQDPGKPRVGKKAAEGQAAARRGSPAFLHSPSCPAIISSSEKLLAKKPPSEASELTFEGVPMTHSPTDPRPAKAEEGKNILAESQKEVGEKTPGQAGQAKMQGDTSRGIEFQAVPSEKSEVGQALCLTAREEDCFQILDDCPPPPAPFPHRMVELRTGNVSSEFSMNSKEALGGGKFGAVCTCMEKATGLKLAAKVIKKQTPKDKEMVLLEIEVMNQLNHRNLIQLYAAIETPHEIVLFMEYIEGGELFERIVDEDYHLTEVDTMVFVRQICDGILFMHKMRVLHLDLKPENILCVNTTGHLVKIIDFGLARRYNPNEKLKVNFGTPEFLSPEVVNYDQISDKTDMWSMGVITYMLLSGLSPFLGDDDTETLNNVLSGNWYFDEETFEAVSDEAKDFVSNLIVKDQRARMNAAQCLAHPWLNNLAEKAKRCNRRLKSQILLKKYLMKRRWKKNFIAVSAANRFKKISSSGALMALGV
Outline: (§1)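 Contract radiometric panel screen of 288 kinases (261 wild-type, 27 mutant). Inhibition was read by [gamma-33P]ATP radioactivity incorporation.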

[10] = target: Misshapen-like kinase 1 (Homo sapiens) (UniProt Q8N4C8); experiment: Inhibition of MINK (unknown origin) using [gamma-33P]ATP assessed as residual activity at 3 uM; outline: as §1
[11] = target: Serine/threonine-protein kinase Chk2 (Homo sapiens, UniProt O96017); experiment: Inhibition of CHK2 (unknown origin) using [gamma-33P]ATP assessed as residual activity at 3 uM
[12] = target: Serine/threonine-protein kinase B-raf (Homo sapiens) (UniProt P15056); experiment: Inhibition of BRAF (unknown origin) using [gamma-33P]ATP assessed as residual activity at 3 uM
Sequence of Serine/threonine-protein kinase B-raf (Homo sapiens) (P15056 whole entry): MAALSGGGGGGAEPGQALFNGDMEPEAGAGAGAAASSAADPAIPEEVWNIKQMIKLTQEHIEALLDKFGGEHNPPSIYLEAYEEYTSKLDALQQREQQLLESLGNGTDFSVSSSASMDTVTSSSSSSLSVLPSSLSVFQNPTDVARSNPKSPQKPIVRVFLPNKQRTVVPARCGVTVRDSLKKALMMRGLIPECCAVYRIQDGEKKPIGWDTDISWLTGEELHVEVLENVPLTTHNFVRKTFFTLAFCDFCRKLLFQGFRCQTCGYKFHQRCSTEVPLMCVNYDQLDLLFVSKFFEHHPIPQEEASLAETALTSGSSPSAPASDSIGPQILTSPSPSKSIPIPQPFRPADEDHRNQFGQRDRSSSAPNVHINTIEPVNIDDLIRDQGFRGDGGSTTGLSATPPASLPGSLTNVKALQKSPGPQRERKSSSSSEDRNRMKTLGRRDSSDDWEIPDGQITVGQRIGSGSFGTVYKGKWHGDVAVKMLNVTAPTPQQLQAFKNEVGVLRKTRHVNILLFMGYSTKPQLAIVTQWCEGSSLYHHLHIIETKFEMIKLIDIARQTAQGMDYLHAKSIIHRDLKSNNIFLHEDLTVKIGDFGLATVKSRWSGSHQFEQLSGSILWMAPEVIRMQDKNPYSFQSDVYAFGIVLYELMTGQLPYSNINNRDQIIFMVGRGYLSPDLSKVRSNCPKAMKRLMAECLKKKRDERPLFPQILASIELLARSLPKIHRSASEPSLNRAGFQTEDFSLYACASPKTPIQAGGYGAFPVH
Outline: (§2)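 Radiometric profiling across 288 kinases (261 wild-type, 27 mutant), run as an outsourced service. Inhibition read out as [gamma-33P]ATP incorporation into substrate.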

[13] = tested on: Mast/stem cell growth factor receptor Kit (Homo sapiens), P10721 [V560G]; experiment: Inhibition of c-Kit V560G mutant (unknown origin) using [gamma-33P]ATP assessed as residual activity at 3 uM
[14] = target: Mitogen-activated protein kinase 10 (Homo sapiens) (UniProt P53779); experiment: Inhibition of JNK3 (unknown origin) using [gamma-33P]ATP assessed as residual activity at 3 uM
Outline: (§3)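 Radiometric kinase profiling service covering 288 kinases (261 wild-type, 27 mutant). Inhibition was read as incorporation from [γ-³³P]ATP.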

[15] = target: Mitogen-activated protein kinase 8 (Homo sapiens) (UniProt P45983); experiment: Inhibition of JNK1a1 (unknown origin) using [gamma-33P]ATP assessed as residual activity at 3 uM; outline: as §3
[16] = target: ALK tyrosine kinase receptor (Homo sapiens) (UniProt Q9UM73); experiment: Inhibition of ALK (unknown origin) using [gamma-33P]ATP assessed as residual activity at 3 uM; outline: as §2
[17] = target: BDNF/NT-3 growth factors receptor (Homo sapiens) (UniProt Q16620); experiment: Inhibition of TRKB (unknown origin) using [gamma-33P]ATP assessed as residual activity at 3 uM
Sequence of BDNF/NT-3 growth factors receptor (Homo sapiens) (Q16620 32-822 limits assumed): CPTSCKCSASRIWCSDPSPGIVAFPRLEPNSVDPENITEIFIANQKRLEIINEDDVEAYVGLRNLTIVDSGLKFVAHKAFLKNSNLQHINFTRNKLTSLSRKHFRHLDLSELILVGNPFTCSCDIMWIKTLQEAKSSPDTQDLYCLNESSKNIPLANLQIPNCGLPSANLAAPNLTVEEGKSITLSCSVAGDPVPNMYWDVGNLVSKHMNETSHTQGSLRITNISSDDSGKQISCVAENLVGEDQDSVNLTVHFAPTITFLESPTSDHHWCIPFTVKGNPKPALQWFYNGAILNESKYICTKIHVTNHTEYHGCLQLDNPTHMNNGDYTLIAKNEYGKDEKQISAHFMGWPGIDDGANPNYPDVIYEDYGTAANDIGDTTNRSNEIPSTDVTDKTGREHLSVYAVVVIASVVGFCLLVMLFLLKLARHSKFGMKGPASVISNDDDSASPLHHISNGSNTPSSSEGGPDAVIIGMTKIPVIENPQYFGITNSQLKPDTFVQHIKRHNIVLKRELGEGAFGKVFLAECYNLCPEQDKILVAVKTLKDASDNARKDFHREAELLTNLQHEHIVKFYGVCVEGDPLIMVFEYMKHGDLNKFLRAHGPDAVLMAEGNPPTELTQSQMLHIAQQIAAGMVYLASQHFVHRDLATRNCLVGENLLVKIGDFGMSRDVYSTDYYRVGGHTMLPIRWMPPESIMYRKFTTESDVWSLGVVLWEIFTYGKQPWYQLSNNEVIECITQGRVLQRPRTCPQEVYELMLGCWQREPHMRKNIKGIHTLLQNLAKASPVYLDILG

[18] = target: Tyrosine-protein kinase SYK (Homo sapiens) (UniProt P43405); experiment: Inhibition of SYK (unknown origin) using [gamma-33P]ATP assessed as residual activity at 3 uM
[19] = target: Serine/threonine-protein kinase 33 (Homo sapiens) (UniProt Q9BYT3); experiment: Inhibition of STK33 (unknown origin) using [gamma-33P]ATP assessed as residual activity at 3 uM
[20] = target: SRSF protein kinase 1 (Homo sapiens) (UniProt Q96SB4); experiment: Inhibition of SRPK1 (unknown origin) using [gamma-33P]ATP assessed as residual activity at 3 uM
[21] = target: Rho-associated protein kinase 1 (Homo sapiens) (UniProt Q13464); experiment: Inhibition of ROCK1 (unknown origin) using [gamma-33P]ATP assessed as residual activity at 3 uM
Sequence of Rho-associated protein kinase 1 (Homo sapiens) (Q13464 2-1354 limits assumed): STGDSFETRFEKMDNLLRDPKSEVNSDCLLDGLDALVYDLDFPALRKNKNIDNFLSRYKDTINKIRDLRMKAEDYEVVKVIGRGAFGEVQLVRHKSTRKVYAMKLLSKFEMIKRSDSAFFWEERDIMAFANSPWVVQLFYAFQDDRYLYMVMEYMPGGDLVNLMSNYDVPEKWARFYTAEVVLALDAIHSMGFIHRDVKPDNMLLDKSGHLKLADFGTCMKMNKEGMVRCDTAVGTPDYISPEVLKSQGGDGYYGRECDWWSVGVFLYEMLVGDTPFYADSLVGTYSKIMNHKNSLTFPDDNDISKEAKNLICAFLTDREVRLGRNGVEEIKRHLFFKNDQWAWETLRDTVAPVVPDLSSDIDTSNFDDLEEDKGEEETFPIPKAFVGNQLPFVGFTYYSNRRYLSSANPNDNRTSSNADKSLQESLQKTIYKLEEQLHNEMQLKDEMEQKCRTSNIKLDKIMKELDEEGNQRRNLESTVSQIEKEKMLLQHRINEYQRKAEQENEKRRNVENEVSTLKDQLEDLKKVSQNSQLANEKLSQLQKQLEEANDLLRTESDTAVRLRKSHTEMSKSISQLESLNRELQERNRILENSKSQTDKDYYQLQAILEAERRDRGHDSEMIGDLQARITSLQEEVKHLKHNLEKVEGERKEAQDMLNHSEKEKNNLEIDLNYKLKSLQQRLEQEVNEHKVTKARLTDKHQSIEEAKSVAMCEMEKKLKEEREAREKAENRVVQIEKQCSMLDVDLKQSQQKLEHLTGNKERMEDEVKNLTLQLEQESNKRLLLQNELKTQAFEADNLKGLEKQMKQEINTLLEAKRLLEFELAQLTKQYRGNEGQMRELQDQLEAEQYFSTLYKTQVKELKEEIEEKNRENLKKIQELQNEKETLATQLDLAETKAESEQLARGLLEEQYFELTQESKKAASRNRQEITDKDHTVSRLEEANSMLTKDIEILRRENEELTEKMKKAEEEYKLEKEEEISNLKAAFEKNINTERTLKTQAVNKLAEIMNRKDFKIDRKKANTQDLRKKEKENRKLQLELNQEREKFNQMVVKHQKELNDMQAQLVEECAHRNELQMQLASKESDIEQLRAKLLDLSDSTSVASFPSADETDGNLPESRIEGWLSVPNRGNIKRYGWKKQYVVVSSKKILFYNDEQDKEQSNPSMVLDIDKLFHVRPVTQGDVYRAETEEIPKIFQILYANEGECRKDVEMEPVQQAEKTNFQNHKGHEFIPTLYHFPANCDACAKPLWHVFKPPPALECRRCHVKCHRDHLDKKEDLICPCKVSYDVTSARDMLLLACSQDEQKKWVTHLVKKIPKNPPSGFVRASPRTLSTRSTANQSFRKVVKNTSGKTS

[22] = target: Receptor-interacting serine/threonine-protein kinase 2 (Homo sapiens) (UniProt O43353); experiment: Inhibition of RIPK2 (unknown origin) using [gamma-33P]ATP assessed as residual activity at 3 uM
[23] = target: Rhodopsin kinase GRK7 (Homo sapiens) (UniProt Q8WTQ7); experiment: Inhibition of GRK7 (unknown origin) using [gamma-33P]ATP assessed as residual activity at 3 uM; outline: as §3
[24] = target: G protein-coupled receptor kinase 3 (Homo sapiens) (UniProt P35626); experiment: Inhibition of GRK3 (unknown origin) using [gamma-33P]ATP assessed as residual activity at 3 uM; outline: as §3
Sequence of G protein-coupled receptor kinase 3 (Homo sapiens) (P35626 whole entry): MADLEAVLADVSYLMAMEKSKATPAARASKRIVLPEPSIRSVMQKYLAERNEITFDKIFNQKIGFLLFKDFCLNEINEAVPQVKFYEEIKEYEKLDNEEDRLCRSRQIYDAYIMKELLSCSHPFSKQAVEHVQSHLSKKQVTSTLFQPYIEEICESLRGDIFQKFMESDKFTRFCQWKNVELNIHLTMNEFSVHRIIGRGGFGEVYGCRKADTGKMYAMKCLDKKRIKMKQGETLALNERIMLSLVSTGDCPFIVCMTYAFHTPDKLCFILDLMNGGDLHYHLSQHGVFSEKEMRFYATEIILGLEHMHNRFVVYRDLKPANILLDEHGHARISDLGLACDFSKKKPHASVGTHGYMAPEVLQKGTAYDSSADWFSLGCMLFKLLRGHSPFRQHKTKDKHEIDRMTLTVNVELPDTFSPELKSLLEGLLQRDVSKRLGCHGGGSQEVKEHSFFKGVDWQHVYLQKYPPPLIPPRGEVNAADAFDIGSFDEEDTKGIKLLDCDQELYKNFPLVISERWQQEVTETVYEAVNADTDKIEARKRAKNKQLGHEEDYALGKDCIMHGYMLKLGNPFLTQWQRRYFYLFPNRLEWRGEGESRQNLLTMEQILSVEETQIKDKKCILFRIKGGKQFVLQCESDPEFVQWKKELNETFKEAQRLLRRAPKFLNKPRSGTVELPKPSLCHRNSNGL

[25] = target: Ephrin type-A receptor 2 (Homo sapiens) (UniProt P29317); experiment: Inhibition of EPHA2 (unknown origin) using [gamma-33P]ATP assessed as residual activity at 3 uM
Outline: (§4)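 Reaction Biology HotSpot radiometric profiling panel of 288 kinases (261 wild-type, 27 mutant). Kinase activity was read out by incorporation of [γ-33P]ATP.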

[26] = target: Protein kinase C zeta type (Homo sapiens) (UniProt Q05513); experiment: Inhibition of PKCzeta (unknown origin) using [gamma-33P]ATP assessed as residual activity at 3 uM
[27] = target: Protein kinase C gamma type (Homo sapiens) (UniProt P05129); experiment: Inhibition of PKCgamma (unknown origin) using [gamma-33P]ATP assessed as residual activity at 3 uM
[28] = target: Protein kinase C eta type (Homo sapiens) (UniProt P24723); experiment: Inhibition of PKCeta (unknown origin) using [gamma-33P]ATP assessed as residual activity at 3 uM
Sequence of Protein kinase C eta type (Homo sapiens) (P24723 whole entry): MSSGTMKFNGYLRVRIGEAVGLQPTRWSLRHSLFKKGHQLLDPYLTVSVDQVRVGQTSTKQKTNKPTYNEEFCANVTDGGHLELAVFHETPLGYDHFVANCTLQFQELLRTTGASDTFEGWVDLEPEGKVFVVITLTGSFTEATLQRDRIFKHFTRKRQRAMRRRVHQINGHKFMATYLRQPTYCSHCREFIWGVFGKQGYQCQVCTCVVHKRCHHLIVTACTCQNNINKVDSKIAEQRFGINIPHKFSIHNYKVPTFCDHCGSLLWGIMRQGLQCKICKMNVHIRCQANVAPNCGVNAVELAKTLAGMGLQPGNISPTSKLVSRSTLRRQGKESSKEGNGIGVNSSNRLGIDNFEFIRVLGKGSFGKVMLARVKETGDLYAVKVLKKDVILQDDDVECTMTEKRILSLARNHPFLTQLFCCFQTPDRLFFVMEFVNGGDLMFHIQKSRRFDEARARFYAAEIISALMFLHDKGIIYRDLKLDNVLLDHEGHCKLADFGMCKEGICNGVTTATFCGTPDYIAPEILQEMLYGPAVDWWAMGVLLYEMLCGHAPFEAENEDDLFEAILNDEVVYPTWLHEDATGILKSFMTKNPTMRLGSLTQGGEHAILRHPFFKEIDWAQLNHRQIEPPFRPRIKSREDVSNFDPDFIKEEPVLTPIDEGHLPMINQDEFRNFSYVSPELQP

[29] = target: Dual specificity tyrosine-phosphorylation-regulated kinase 3 (Homo sapiens) (UniProt O43781); experiment: Inhibition of DYRK3 (unknown origin) using [gamma-33P]ATP assessed as residual activity at 3 uM; outline: as §4
[30] = target: Discoidin domain-containing receptor 2 (Homo sapiens) (UniProt Q16832); experiment: Inhibition of DDR2 (unknown origin) using [gamma-33P]ATP assessed as residual activity at 3 uM; outline: as §4
[31] = target: Platelet-derived growth factor receptor alpha (Homo sapiens) (UniProt P16234); experiment: Inhibition of PDGFRa (unknown origin) using [gamma-33P]ATP assessed as residual activity at 3 uM

Activity [1]: 94%
Activity [2]: 81%
Activity [3]: 97%
Activity [4]: 95%
Activity [5]: 101%
Activity [6]: 90%
Activity [7]: 73%
Activity [8]: 98%
Activity [9]: 96%
Activity [10]: 55%
Activity [11]: 50%
Activity [12]: 98%
Activity [13]: 72%
Activity [14]: 102%
Activity [15]: 101%
Activity [16]: 88%
Activity [17]: 101%
Activity [18]: 72%
Activity [19]: 94%
Activity [20]: 90%
Activity [21]: 94%
Activity [22]: 91%
Activity [23]: 85%
Activity [24]: 93%
Activity [25]: 90%
Activity [26]: 98%
Activity [27]: 96%
Activity [28]: 93%
Activity [29]: 100%
Activity [30]: 96%
Activity [31]: 87%
SMILES: CCc1ccc(-c2ccc3c(c2)-c2[nH]ncc2S(=O)(=O)N3C)cc1
